Screens as filed in PubChem.
The list is not random: actives were taken first. Their share in the collection is about 2.5%.
ABCB1 block = ABCB1 efflux pump inhibitors, primary screen, cell-based, multiplex, flow cytometry, ABCG2 counter-screen | CCRF-Adr cells, JC-1 efflux | inhibition, % at 6.6 µM | hit rate 0.067% among 190,000; in the data active = inhibition above about 40%;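 also: 0% = vehicle and 100% = reference inhibitor; higher value means more JC-1 retained so stronger ABCB1 efflux block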
Efflux pump inh = inhibitors of Candida efflux pumps in yeast, primary screen, S. cerevisiae, Nile Red, multiplex; S. cerevisiae Candida pump triplex; inhibition, % at 10 µM; hit rate 0.44% among 330,000; AID 485275, 2010;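 active = plate passing quality check with inhibition over a set limit, or well fluorescence over plate mean plus 4 SD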;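 also: Nile Red retained in pooled yeast measured as flow cytometry median fluorescence; 0% = buffer negative control and 100% = Enniatin B positive control; higher means more Nile Red kept so more efflux inhibition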
MEKK2 mut-MEK5 = MEK5 binding signal on mutant MEKK2 PB1, primary screen, biochemical, multiplex bead flow cytometry, Alexa488-MEK5. Alexa488-MEK5 binding to MEKK2 mutant. percent response, % at 10 µM. hit rate 0.35% among 290,000; in the data active = percent response above about 24%, passing the limit was not always enough
MEKK3 PB1 HTS = modulators of MEKK3-MEK5 PB1 binding, primary screen, biochemical, wildtype MEKK3, multiplex bead flow cytometry, Alexa488-MEK5; Mitogen-activated protein kinase kinase kinase 3 (Homo sapiens), Q99759; bead-based flow cytometry, Alexa488-MEK5 binding to MEKK3; actives lie on both sides; 0 = blocked by unlabeled MEK5, 100 = vehicle; binding response (% of control), % at 10 µM; hit rate 1.4% among 290,000; AID 1529, 2009;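 active = binding response more than 3 SD above or below the average of its plate-row segment, actives on both sides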;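 also: Alexa488 bead fluorescence after subtracting the streptavidin-only scavenger bead signal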
ABCG2 inh = ABCG2 efflux pump inhibitors, primary screen, multiplex with ABCB1, IgMXP3 cells, flow cytometry; Broad substrate specificity ATP-binding cassette transporter ABCG2 (Homo sapiens), Q9UNQ0; JC-1 efflux; inhibition, % at 6.6 µM; hit rate 0.1% among 190,000; AID 1325, 2008;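 active = inhibition above 80%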;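 also: 0% = DMSO and 100% = nicardipine control wells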
Target sequence (Q9UNQ0 whole entry, looked up): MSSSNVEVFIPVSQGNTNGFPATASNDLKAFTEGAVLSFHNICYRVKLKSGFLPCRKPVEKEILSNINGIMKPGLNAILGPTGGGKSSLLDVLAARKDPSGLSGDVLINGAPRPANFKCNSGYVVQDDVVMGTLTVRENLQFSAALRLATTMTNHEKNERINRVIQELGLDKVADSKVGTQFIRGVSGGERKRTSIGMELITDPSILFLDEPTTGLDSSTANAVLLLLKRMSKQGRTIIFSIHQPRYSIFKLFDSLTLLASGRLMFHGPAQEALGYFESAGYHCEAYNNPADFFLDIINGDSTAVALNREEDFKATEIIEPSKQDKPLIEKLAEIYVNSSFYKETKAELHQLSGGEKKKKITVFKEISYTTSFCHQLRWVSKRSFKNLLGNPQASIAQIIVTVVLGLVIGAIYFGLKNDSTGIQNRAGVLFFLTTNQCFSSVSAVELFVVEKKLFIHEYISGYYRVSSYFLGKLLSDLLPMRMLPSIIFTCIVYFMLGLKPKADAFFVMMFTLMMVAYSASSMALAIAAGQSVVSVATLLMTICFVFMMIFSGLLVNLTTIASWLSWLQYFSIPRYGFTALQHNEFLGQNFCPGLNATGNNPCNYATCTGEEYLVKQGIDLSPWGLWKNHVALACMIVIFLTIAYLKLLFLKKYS
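Read-out basis: Efflux inhibition in percent versus controls | Test system: ABCG2 IgMXP3 and barcoded ABCB1 CCRF-Adr cell mix | Quantity: 3 million cells/mL in well | Schedule: 10 min at 25 °C | Control set: Nicardipine as high control, DMSO as low control | Reagent: JC-1 as fluorescent efflux pump substrate | Signal: Flow cytometry of retained JC-1 fluorescence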
MEKK2wt PB1 HTS = modulators of MEK5 binding to wildtype MEKK2, primary screen, biochemical, multiplex bead flow cytometry, Alexa488-MEK5. AID 1531, 2009. hit rate 1.1% among 290,000. binding response (% of control), % at 10 µM. Alexa488-MEK5 binding to MEKK2 WT; actives lie on both sides. Mitogen-activated protein kinase kinase kinase 2 (Homo sapiens), Q9Y2U5; in the data active = binding response below about 67% or above about 130%
MEKK2wt confirm = modulators of MEK5 binding to wildtype MEKK2, confirmation, biochemical, single concentration, multiplex bead flow cytometry; Alexa488-MEK5 binding to MEKK2 WT; actives lie on both sides; AID 1892, 2009; hit rate 2.4% among 5,900; shares compounds with MEKK3 PB1 HTS; binding response (% of control), % at 10 µM; in the data active = binding response below about 16% or above about 210%; inactive = in between
MEKK2mut confirm = mutant MEKK2 PB1-MEK5 binding signal retest – biochemical, single concentration, multiplex bead flow cytometry, confirmation; shares compounds with MEKK3 PB1 HTS; AID 1893, 2009; Alexa488-MEK5 binding to MEKK2 mutant; hit rate 2% among 5,900; percent response, % at 10 µM; in the data active = percent response mostly above about 71%, no sharp cut-off; inactive = mostly below about 38%;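 also: higher means compound restores mutant binding toward wildtype level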
MEKK3 confirm = MEKK3 wild-type PB1 binding to MEK5, inhibitors, confirmation, biochemical, bead multiplex flow cytometry, single concentration, wildtype. hit rate 1.8% among 5,900. shares compounds with MEKK3 PB1 HTS. Alexa488-MEK5 binding to MEKK3; hits give low values. binding response (% of control), % at 10 µM;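 active = binding response below 72% of control, or above a set upper limit, though filed actives all read lower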;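 also: 100% = DMSO only wells and 0% = binding blocked by excess unlabeled MEK5; lower values mean stronger disruption of MEK5 binding to MEKK3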
* hit, by the source's call; nt = no result shown; ! = not active in a repeat; [ ] = another dose, or the depositor's remark.

SMILES | ABCB1 block | Efflux pump inh | MEKK2 mut-MEK5 | MEKK3 PB1 HTS | ABCG2 inh | MEKK2wt PB1 HTS | MEKK2wt confirm | MEKK2mut confirm | MEKK3 confirm
COc1ccc(N2CCN(C(=O)NC3CCCCC3)CC2)cc1 | 2.3 | 0.5 | -2.0 | 77.0*[inhibitor] | 15.4 | 99.0 | 104.0 | 1.0 | 102.0
COc1ccccc1C1CCN(Cc2ccc3ccccc3c2)CC1 | nt | 0.3 | 36.0* | 106.0 | nt | 138.0* | 135.0 | 12.0 | 100.0
COC(=O)C(Cc1c[nH]c2ccccc12)NC(=O)c1cccs1 (stereo not drawn) | nt | 0.0 | -15.0 | 92.0 | nt | 89.0 | nt | nt | nt
CC(C)n1cnnc1SCC(=O)NNC(=O)COc1ccc(Cl)cc1 | nt | -0.1 | nt | nt | nt | nt | nt | nt | nt
CCc1nnc(NC(=O)CSc2ccc(-c3cccs3)nn2)s1 | -1.4 | 0.1 | -11.0 | 90.0 | 17.3 | 83.0 | nt | nt | nt
O=C(NCc1ccco1)C1CC(c2ccc(Cl)c(Cl)c2)=NO1 (stereo not drawn) | 0.0 | 0.2 | -18.0 | 39.0*[inhibitor] | 7.0 | 42.0*[inhibitor] | 103.0 | 4.0 | 103.0
Cc1nnc(NC(=O)CCC(=O)N2CCN(CCOc3cccc4ccccc34)CC2)s1 | nt | 0.0 | 4.0 | 100.0 | nt | 108.0 | nt | nt | nt
Cc1ccc(Cl)c(OCCN2CCc3ccccc3C2)c1 | nt | -0.1 | 4.0 | 97.0 | nt | 108.0 | nt | nt | nt
Cc1ccc(NC(=O)COC(=O)c2ccccc2-c2nc3ccccc3s2)c(C)c1 | 1.2 | 0.2 | -1.0 | 108.0 | 4.1 | 107.0 | nt | nt | nt
CNC(=S)NC1(C)CCS(=O)(=O)C1 (stereo not drawn) | nt | 0.1 | 1.0 | 103.0 | nt | 100.0 | nt | nt | nt
CCN1CCN(c2cc(-c3ccccc3)nc3cc(-c4cccc(F)c4)nn23)CC1 | 1.5 | 1.3* | 49.0* | 122.0* | 1.9 | 146.0* | 182.0 | 39.0 | 108.0
COc1cc2c3nnc(-c4ccc(F)cc4)c-3cn(Cc3ccc(F)cc3)c2cc1OC | 0.3 | 0.2 | 36.0* | 91.0 | 4.3 | 193.0* | 190.0 | 57.0 | 100.0
C=CCNC(=S)Nc1ccc(OC)c(S(=O)(=O)N2CCOCC2)c1 | 0.2 | -0.1 | 0.0 | 100.0 | 2.6 | 100.0 | nt | nt | nt
COC(=O)c1ccc(/C=C/c2c(-c3ccsc3)sc3ccccc23)cc1 | nt | -0.1 | -1.0 | 98.0 | nt | 99.0 | nt | nt | nt
Cc1ccc2c(c1)c1c3n2CCCNC3CCC1 (stereo not drawn) | 0.4 | -0.1 | -7.0 | 87.0 | 2.6 | 102.0 | nt | nt | nt
COc1ccc(CCN2C(=O)C(Oc3ccccc3C)C2c2ccc3c(c2)OCO3)cc1 (stereo not drawn) | 3.4 | -0.1 | 1.0 | 156.0* | 49.1 | 109.0 | 93.0 | -10.0 | 98.0
O=C(O)CCCC(=O)N1N=C(c2c(-c3ccccc3)c3cc(Cl)ccc3[nH]c2=O)CC1c1cccs1 (stereo not drawn) | -0.1 | -0.1 | 1.0 | 98.0 | -0.6 | 103.0 | nt | nt | nt
COc1ccc2c(c1)[nH]c1c(N3CCN(Cc4ccc5c(c4)OCO5)CC3)ncnc12 | 3.3 | 0.2 | 8.0 | 114.0 | -2.2 | 152.0* | 146.0 | 33.0 | 107.0
COCCn1c(Cc2cccn2C)nnc1SCC(=O)NCc1ccc2c(c1)OCO2 | 0.6 | -0.1 | 8.0 | 106.0 | 0.9 | 106.0 | nt | nt | nt
CC(C)NC(=O)C(=O)NCCCN1CCOCC1 | 0.4 | 0.0 | -9.0 | 101.0 | 2.4 | 87.0 | nt | nt | nt
O=C(c1ccccc1)c1nnc(-c2ccccc2F)o1 | 0.2 | -0.1 | -16.0 | 0.0*[inhibitor] | 12.6 | -1.0*[inhibitor] | 106.0 | 2.0 | 106.0
Cc1ccc2c(c1)c1c(n2CC(O)CNC2CCCCC2)CCCC1 (stereo not drawn) | 1.9 | 0.3 | 21.0 | 108.0 | 0.6 | 154.0* | 133.0 | 17.0 | 99.0
Cc1ccc2[nH]cc(CCNC(=O)CN3C(=O)c4ccccc4C3=O)c2c1 | 0.7 | 0.0 | -1.0 | 147.0* | 13.8 | 109.0 | 94.0 | -11.0 | 91.0
COc1ccc(-n2c(C)cc(-c3csc(N)n3)c2C)cc1 | 0.0 | 0.0 | 2.0 | 128.0* | -1.7 | 98.0 | 106.0 | 4.0 | 98.0
CCOC(=O)c1c(C)n(C)c2ccc(OC)c(NC(=O)CN3CCC(C(=O)OCC)CC3)c12 | nt | 0.0 | -37.0 | 47.0*[inhibitor] | nt | 55.0 | 102.0 | 6.0 | 102.0
SMILES | ABCB1 block | Efflux pump inh | MEKK2 mut-MEK5 | MEKK3 PB1 HTS | ABCG2 inh | MEKK2wt PB1 HTS | MEKK2wt confirm | MEKK2mut confirm | MEKK3 confirm
CCc1ccc(OCCNc2cc(N3CCNC(C)C3)ccc2[N+](=O)[O-])cc1 (stereo not drawn) | nt | 0.0 | nt | nt | nt | nt | nt | nt | nt
O=C(O)CCC(=O)N1N=C(c2c(-c3ccccc3)c3cc(Cl)ccc3[nH]c2=O)CC1c1cccs1 (stereo not drawn) | -0.1 | -0.1 | 1.0 | 134.0* | -0.2 | 105.0 | 102.0 | -3.0 | 101.0
Cc1ccc(-c2nc3ccccc3c(=O)n2NC(=O)c2cccs2)cc1 | 2.0 | -0.2 | 1.0 | 129.0* | 3.0 | 104.0 | 99.0 | 0.0 | 101.0
O=C(Nc1ccccc1O)c1ccc(NC(=O)C2CC2)cc1 | nt | -0.3 | 4.0 | 101.0 | nt | 104.0 | nt | nt | nt
Cc1ccc(C)c2[nH]c(=O)c(CN(Cc3cccs3)C(=S)NCc3ccco3)cc12 | 1.9 | 0.5 | 1.0 | 137.0* | 7.0 | 115.0 | 109.0 | 9.0 | 103.0
Nc1nonc1-n1nnc(C(=O)N/N=C/C=C/c2ccccc2)c1CSC1=NCCS1 | nt | 0.0 | 1.0 | 104.0 | nt | 93.0 | nt | nt | nt
CC1CCCC(C)N1CCCNC(=O)c1ccc2nc(N3CCOCC3)sc2c1 (stereo not drawn) | nt | 0.6 | 9.0 | 102.0 | nt | 124.0 | nt | nt | nt
COC(=O)c1ccc(NC(=O)CSc2nnc(COc3ccccc3)n2C)cc1 | 0.1 | 0.0 | 24.0* | 113.0 | 1.6 | 120.0 | 99.0 | 3.0 | 105.0
CCOCCCNC(=O)C(NC(=O)c1ccc2c(c1)OCO2)c1ccc(OC)cc1 (stereo not drawn) | 0.1 | -0.1 | 8.0 | 104.0 | 2.1 | 107.0 | nt | nt | nt
COc1cc(-c2nc(-c3ccc(NC(=O)c4ccc5c(c4)OCO5)cc3)no2)cc(OC)c1OC | 5.6 | 0.1 | -2.0 | 111.0 | 23.5 | 45.0*[inhibitor] | 101.0 | -5.0 | 96.0
